pIC50: −log10 of the molar value. Activity calls are given as the source filed them. The rule behind the calls is not given here.
Key:
CCRF-SB = test: Antiproliferative activity against human CCRF-SB cells after 96 hrs by MTT assay; format: functional, cell-based
In short: (§1)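 Exponentially growing cells in RPMI 1640 with 10% FCS were resuspended at 1 × 10⁵ cells/mL in RPMI containing serial dilutions of compound (DMSO solution at 200 µM, diluted in medium). After 96 h at 37 °C, viability was read by MTT. Growth was taken as % of untreated controls, which grew at least three rounds. IC50 came from linear regression, as the mean of three independent determinations.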

SF-268 = test: Antiproliferative activity against human SF-268 cells after 96 hrs by MTT assay; format: functional, cell-based; conditions: SF-268, 96 h
In short: (§2)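 Solid-tumor cells in their specific media with 10% FCS were seeded at 5 × 10⁴ cells/mL and left to adhere 16 h. Serially diluted compound was then added (DMSO solution at 200 µM, diluted in medium). MTT viability was read 4 days later. IC50 came from linear regression against untreated controls, which grew at least three rounds, as the mean of three independent determinations.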

[1] = molecular target: DNA topoisomerase 2-alpha (Homo sapiens) (UniProt P11388); test: Inhibition of DNA topoisomerase 2-mediated negatively supercoiled pBR322 relaxation
Chain of DNA topoisomerase 2-alpha (Homo sapiens) (P11388 whole entry): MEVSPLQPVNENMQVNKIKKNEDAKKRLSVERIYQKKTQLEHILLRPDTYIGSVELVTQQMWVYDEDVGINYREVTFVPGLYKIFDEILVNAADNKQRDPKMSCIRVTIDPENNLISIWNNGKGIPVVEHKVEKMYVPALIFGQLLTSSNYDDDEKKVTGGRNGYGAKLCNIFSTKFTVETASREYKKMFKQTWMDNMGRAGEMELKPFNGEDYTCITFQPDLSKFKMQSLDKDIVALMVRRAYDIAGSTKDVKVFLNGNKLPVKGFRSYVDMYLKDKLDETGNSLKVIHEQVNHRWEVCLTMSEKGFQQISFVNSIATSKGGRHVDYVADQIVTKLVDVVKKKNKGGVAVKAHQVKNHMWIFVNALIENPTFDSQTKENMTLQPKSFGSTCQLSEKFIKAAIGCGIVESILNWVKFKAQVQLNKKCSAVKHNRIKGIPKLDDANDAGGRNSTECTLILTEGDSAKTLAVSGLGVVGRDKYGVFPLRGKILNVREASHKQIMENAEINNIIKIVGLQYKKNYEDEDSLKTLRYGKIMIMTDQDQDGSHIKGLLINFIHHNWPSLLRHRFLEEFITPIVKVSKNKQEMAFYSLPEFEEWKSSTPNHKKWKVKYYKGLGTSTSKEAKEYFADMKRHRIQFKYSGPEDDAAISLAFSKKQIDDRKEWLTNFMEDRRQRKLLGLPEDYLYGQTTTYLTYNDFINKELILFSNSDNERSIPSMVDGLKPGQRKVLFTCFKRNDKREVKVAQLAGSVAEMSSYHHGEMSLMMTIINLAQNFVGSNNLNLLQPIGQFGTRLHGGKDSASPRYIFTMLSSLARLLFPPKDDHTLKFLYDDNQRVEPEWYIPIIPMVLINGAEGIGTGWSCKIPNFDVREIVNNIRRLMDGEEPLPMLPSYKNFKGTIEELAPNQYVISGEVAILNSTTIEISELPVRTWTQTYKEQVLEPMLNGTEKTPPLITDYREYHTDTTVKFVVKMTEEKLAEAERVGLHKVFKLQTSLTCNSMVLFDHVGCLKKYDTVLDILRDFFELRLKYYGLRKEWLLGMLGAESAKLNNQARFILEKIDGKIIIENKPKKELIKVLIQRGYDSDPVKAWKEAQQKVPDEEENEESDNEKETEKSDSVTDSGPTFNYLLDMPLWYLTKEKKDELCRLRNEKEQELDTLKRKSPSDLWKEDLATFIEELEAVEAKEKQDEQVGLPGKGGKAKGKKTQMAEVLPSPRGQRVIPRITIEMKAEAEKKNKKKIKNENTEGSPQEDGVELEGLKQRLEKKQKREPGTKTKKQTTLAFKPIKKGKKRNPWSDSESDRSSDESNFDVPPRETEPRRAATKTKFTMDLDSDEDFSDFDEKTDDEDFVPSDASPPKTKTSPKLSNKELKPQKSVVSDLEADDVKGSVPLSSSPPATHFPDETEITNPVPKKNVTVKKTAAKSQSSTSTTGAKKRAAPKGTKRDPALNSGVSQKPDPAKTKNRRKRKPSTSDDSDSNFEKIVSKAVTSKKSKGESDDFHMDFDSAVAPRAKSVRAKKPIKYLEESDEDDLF

HeLa = test: Antiproliferative activity against human HeLa cells after 96 hrs by MTT assay; format: functional, cell-based; in short: as §2
CCRF-CEM = test: Antiproliferative activity against human CCRF-CEM cells after 96 hrs by MTT assay; format: functional, cell-based; in short: as §1
MRC5 = test: Antiproliferative activity against human MRC5 cells after 96 hrs by MTT assay; format: cell-based; conditions: MRC5, 96 h; in short: as §1
[2] = molecular target: T1, DNA topoisomerase 1 (Homo sapiens) (UniProt P11387); test: Inhibition of DNA topoisomerase 1-mediated supercoiled pBR322 DNA relaxation at 5 to 10 uM by agarose gel electrophoresis
T1 sequence (whole entry): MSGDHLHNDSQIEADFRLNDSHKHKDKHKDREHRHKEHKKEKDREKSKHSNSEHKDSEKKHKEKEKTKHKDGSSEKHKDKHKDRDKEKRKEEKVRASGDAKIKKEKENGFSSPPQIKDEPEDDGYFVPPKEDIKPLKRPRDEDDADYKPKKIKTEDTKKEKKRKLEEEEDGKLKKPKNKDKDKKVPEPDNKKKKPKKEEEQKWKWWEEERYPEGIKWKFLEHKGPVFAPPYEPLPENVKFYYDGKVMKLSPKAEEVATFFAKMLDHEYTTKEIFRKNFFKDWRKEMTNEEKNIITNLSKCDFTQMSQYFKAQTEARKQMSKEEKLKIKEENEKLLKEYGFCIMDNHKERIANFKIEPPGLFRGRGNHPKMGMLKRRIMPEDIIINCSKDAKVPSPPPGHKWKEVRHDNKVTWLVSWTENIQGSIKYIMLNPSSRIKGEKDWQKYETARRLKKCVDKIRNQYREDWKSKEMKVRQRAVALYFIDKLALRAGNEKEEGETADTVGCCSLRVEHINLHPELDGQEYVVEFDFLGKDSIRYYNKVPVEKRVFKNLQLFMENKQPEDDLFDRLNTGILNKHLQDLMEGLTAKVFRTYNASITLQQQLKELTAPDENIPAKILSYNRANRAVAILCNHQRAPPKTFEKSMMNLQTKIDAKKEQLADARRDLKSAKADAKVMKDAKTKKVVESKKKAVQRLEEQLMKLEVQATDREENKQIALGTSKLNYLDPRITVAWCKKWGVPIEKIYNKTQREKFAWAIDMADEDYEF

HT-29 = test: Antiproliferative activity against human HT-29 cells after 96 hrs by MTT assay; format: functional, cell-based; conditions: Homo sapiens, HT-29, 96 h; in short: as §2
XF498 = test: Antiproliferative activity against human XF498 cells after 96 hrs by MTT assay; format: functional, cell-based; conditions: XF498, 96 h; in short: as §2
MT4 = test: Antiproliferative activity against human MT4 cells after 96 hrs by MTT assay; format: functional, cell-based; conditions: Homo sapiens, MT4, 96 h; in short: as §1
MCF7 = test: Antiproliferative activity against human MCF7 cells after 96 hrs by MTT assay; format: functional, cell-based; conditions: MCF7, 96 h; in short: as §2
ACHN = test: Antiproliferative activity against human ACHN cells after 96 hrs by MTT assay; format: functional, cell-based; in short: as §2
[3] = molecular target: T2, DNA ligase (Enterobacteria phage T4) (UniProt P00970); test: Inhibition of T4 DNA ligase by DNA unwinding assay; conditions: Tequatrovirus T4
T2 sequence (whole entry): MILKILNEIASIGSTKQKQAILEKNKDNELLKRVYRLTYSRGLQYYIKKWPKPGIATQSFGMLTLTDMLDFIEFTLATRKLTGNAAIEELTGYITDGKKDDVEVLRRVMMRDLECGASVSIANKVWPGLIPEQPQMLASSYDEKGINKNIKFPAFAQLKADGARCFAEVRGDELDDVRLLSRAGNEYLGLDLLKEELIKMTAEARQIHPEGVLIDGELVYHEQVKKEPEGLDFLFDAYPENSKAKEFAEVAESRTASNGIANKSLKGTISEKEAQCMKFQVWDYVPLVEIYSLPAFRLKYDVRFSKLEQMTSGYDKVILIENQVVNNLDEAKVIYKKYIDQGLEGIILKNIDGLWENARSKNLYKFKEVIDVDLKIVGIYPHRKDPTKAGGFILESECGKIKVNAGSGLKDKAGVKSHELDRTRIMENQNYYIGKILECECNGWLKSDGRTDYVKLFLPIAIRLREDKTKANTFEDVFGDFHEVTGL
In short: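 EcoRI-linearized pBR322 (0.1 µg) in 30 mM Tris-HCl pH 7.8, 10 mM MgCl2, 10 mM DTT and 0.5 mM ATP was equilibrated with compound 30 min at 20 °C. Excess T4 DNA ligase was then added for 30 min at 20 °C, and reactions were stopped at 55 °C. After phenol extraction, products were resolved on 1% agarose gels.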

[4] = molecular target: T1, DNA topoisomerase 1 (Homo sapiens); test: Inhibition of DNA topoisomerase 1-mediated supercoiled pBR322 DNA relaxation at 5 uM by agarose gel electrophoresis
[5] = molecular target: T1, DNA topoisomerase 1 (Homo sapiens); test: Inhibition of DNA topoisomerase 1-mediated supercoiled pBR322 DNA relaxation at 25 uM by agarose gel electrophoresis

pIC50 (CCRF-SB) | Activity [1] | pIC50 (HeLa) | pIC50 (CCRF-CEM) | Activity [2] | pIC50 (HT-29) | pIC50 (MCF7) | pIC50 (ACHN) | Activity [3] | Activity [4] | Activity [5] | Compound | pIC50 (SF-268) | pIC50 (MRC5) | pIC50 (XF498) | pIC50 (MT4)
8.70 | Dose-dependent effect | 8.30 | 9.00 | inactive | 9.00 | 8.70 | 9.00 | – | – | – | CCCc1ccc(N2C(=O)NC3(CSC4=C3C(=O)c3ncccc3C4=O)C2=O)cc1 (racemic) | 6.52 | 6.07 | 6.35 | 9.00
– | – | – | 7.70 | – | 8.70 | – | – | Active | Active | Active | COc1cccc2c1C(=O)c1c(O)c3c(c(O)c1C2=O)C[C@@](O)(C(=O)CO)C[C@@H]3O[C@H]1C[C@H](N)[C@H](O)[C@H](C)O1 [DOXORUBICIN] | 6.70 | 6.52 | 6.80 | 8.52

— ChEMBL document CHEMBL1151746, “Antitumor agents 6. Synthesis, structure-activity relationships, and biological evaluation of spiro[imidazolidine-4,3'-thieno[2,3-g]quinoline]-tetraones and spiro[thieno[2,3-g]quinoline-3,5'-[1,2,4]triazinane]-tetraones with potent antiproliferative activity” (J Med Chem, 2008)
